Measured values as given in ChEMBL document CHEMBL2311257, “Synthesis and antioxidant activity of thymol and carvacrol based Schiff bases” (Bioorg Med Chem Lett, 2013).
≈ marks a conversion by molar mass, not a printed value.

What was measured:
Format in all cases: functional
[1] = test system: Radical scavenging activity; assay: Antioxidant activity assessed as DPPH radical scavenging activity in ethanol solution at 10 ug/mL
Procedure, shortened: (§1)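 Compound dissolved in ethanol, then ethanolic DPPH added. Incubated 30 min in the dark. DPPH decrease read as absorbance at 517 nm against an ethanol blank, with ascorbic acid as reference. % activity = [(A0 − Ai)/A0] × 100, where A0 is absorbance without compound and Ai with compound. IC50 taken from activity across concentrations.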

[2] = test system: Radical scavenging activity; assay: Antioxidant activity assessed as DPPH radical scavenging activity in ethanol solution at 25 ug/mL; procedure, shortened: as §1
[3] = test system: Radical scavenging activity; assay: Antioxidant activity assessed as DPPH radical scavenging activity in ethanol solution at 50 ug/mL; procedure, shortened: as §1
[4] = test system: Radical scavenging activity; assay: Antioxidant activity assessed as DPPH radical scavenging activity in ethanol solution at 100 ug/mL; procedure, shortened: as §1
[5] = test system: Radical scavenging activity; assay: Antioxidant activity assessed as DPPH radical scavenging activity in ethanol solution; procedure, shortened: as §1
[6] = test system: Radical scavenging activity; assay: Antioxidant activity assessed as DPPH radical scavenging activity in ethanol solution at 5 ug/mL; procedure, shortened: as §1

IC50 [5] [µg/mL]	Compound	Activity [1] [%]	Activity [2] [%]	Activity [3] [%]	Activity [4] [%]	Activity [6] [%]
20.16 (≈ 68.2 µM)	CCCc1ccc(/C=N/c2cc(C(C)C)c(O)cc2C)cc1	50.7	65.5	69.2	72.5	25.1
32.52 (≈ 120 µM)	Cc1cc(/N=C/c2ccc(F)cc2)c(C(C)C)cc1O	41.1	58.8	66.3	73.7	22.5
23.77 (≈ 71.5 µM)	Cc1cc(/N=C/c2ccc(Br)cc2)c(C(C)C)cc1O	45.4	63.1	64.5	79.9	28.8
11.95 (≈ 40.2 µM)	Cc1cc(O)c(C(C)C)cc1/N=C/c1ccc2c(c1)OCO2	48	74.5	82.5	89.5	27.3
18.55 (≈ 73.2 µM)	Cc1cc(O)c(C(C)C)cc1/N=C/c1ccccc1	45.2	60.6	77.9	83.8	31.6
21.62 (≈ 76.8 µM)	CCc1ccc(/C=N/c2cc(C(C)C)c(O)cc2C)cc1	43	64.7	72.4	77	28.8
25.34 (≈ 90.1 µM)	CCc1ccc(/C=N/c2cc(C)c(O)cc2C(C)C)cc1	42.1	61.3	75.2	82.3	23.4
25.58 (≈ 95.7 µM)	Cc1ccc(/C=N/c2cc(C)c(O)cc2C(C)C)cc1	44.9	60.7	73.4	81.3	22.1
63.03 (≈ 211 µM)	Cc1cc(O)c(C(C)C)cc1/N=C/c1ccc([N+](=O)[O-])cc1	17.6	36.2	50.9	65.3	10.3
21.89 (≈ 81.9 µM)	Cc1ccc(/C=N/c2cc(C(C)C)c(O)cc2C)cc1	45	64.7	71.4	75.1	27.3
51.92 (≈ 174 µM)	Cc1cc(/N=C/c2ccc([N+](=O)[O-])cc2)c(C(C)C)cc1O	32	43	55.8	68.6	17.1
23.86 (≈ 93.8 µM)	Cc1cc(O)c(C(C)C)cc1/N=C/c1ccccn1	43.6	58.4	74.6	92.8	25.5
22.05 (≈ 66.4 µM)	Cc1cc(O)c(C(C)C)cc1/N=C/c1ccc(Br)cc1	46.9	60	72.5	80.9	27.7
19.42 (≈ 62.8 µM)	Cc1cc(O)c(C(C)(C)C)cc1/N=C/c1ccc(C(C)C)cc1	45.9	64	74	86.4	28.7
18.66 (≈ 63.2 µM)	Cc1cc(O)c(C(C)C)cc1/N=C/c1ccc(C(C)C)cc1	50.8	67.5	70.5	82.6	24.5
37.8 (≈ 149 µM)	Cc1cc(O)c(C(C)C)cc1/N=C/c1cccnc1	38.9	48	68.2	79	16.5
18.37 (≈ 59.4 µM)	Cc1cc(O)c(C(C)C)cc1/N=C/c1ccc(C(C)(C)C)cc1	51.6	66.2	73.5	83.8	23.6
24.11 (≈ 83.8 µM)	Cc1cc(O)c(C(C)C)cc1/N=C/c1ccc(Cl)cc1	44.7	63.8	74.1	79.8	22.4
26.96 (≈ 94.5 µM)	Cc1cc(O)c(C(C)(C)C)cc1/N=C/c1ccc(F)cc1	41.8	57	72	75.3	28.5
25.59 (≈ 94.3 µM)	Cc1cc(O)c(C(C)C)cc1/N=C/c1ccc(F)cc1	44.1	62.9	73.2	79.2	21.7
24.29 (≈ 84.4 µM)	Cc1cc(/N=C/c2ccc(Cl)cc2)c(C(C)C)cc1O	47.3	59.6	68	75.6	27.8
21.08 (≈ 71.4 µM)	Cc1cc(/N=C/c2ccc(C(C)C)cc2)c(C(C)C)cc1O	49.5	61.7	72.4	78	25.8
22.03 (≈ 74.6 µM)	CCCc1ccc(/C=N/c2cc(C)c(O)cc2C(C)C)cc1	44.6	63.9	76.6	84.7	23.9

Second part, the compound before the results:

Compound	IC50 [5] [µg/mL]	Activity [1] [%]	Activity [2] [%]	Activity [3] [%]	Activity [4] [%]	Activity [6] [%]
Cc1cc(/N=C/c2cccnc2)c(C(C)C)cc1O	32.76 (≈ 129 µM)	34.2	61.9	71.1	73.8	21.8
Cc1cc(O)c(C(C)(C)C)cc1/N=C/c1ccc(C(C)(C)C)cc1	20.05 (≈ 62 µM)	45.6	65.2	73	86.7	27.5
Cc1cc(O)c(C(C)(C)C)cc1/N=C/c1cccnc1	34.03 (≈ 127 µM)	37.6	54.5	70.3	78.3	20.1
Cc1cc(/N=C/c2ccccc2)c(C(C)C)cc1O	22.26 (≈ 87.9 µM)	45.4	63.1	75	82.5	24.6
Cc1cc(O)c(C(C)(C)C)cc1/N=C/c1ccc(Cl)cc1	22.2 (≈ 73.6 µM)	42.6	61.5	73.9	79.8	29.7
Cc1ccc(C(C)C)cc1O [CARVACROL]	131.24 (≈ 874 µM)	9.91	18.4	27.4	37.4	5.17
O=C1O[C@H]([C@@H](O)CO)C(O)=C1O [ASCORBIC ACID]	11.66 (≈ 66.2 µM)	45	85	94.4	95.6	18.9
CCCc1ccc(/C=N/c2cc(C(C)(C)C)c(O)cc2C)cc1	21.12 (≈ 68.2 µM)	45.8	62.9	70.8	84	28.6
Cc1cc(O)c(C(C)(C)C)cc1/N=C/c1ccccc1	18.6 (≈ 69.6 µM)	49.6	61.1	75.7	87	28
Cc1cc(O)c(C(C)(C)C)cc1/N=C/c1ccccn1	22.27 (≈ 83 µM)	44.7	61	80.7	91.7	22.4
Cc1cc(/N=C/c2ccc3c(c2)OCO3)c(C(C)C)cc1O	16.58 (≈ 55.8 µM)	45.4	68.6	77.5	88.8	28.8
Cc1cc(O)c(C(C)(C)C)cc1/N=C/c1ccc([N+](=O)[O-])cc1	47.39 (≈ 152 µM)	26	45.3	62.4	73	16.8
Cc1ccc(C(C)(C)C)c(O)c1	173.95 (≈ 1060 µM)	4.69	11.3	19.6	28.6	3.29
Cc1cc(O)c(C(C)(C)C)cc1/N=C/c1ccc2c(c1)OCO2	13.64 (≈ 43.8 µM)	49.8	68.5	87.5	89.3	25.1
Cc1cc(/N=C/c2ccc(C(C)(C)C)cc2)c(C(C)C)cc1O	21.89 (≈ 70.7 µM)	49.9	62.1	70.2	79.2	25
Cc1ccc(C(C)C)c(O)c1 [THYMOL]	167.57 (≈ 1120 µM)	5.49	14.7	21.3	29.5	3.07
Cc1cc(/N=C/c2ccccn2)c(C(C)C)cc1O	24.4 (≈ 95.9 µM)	41.2	65.2	75.5	78.1	23.4
CCc1ccc(/C=N/c2cc(C(C)(C)C)c(O)cc2C)cc1	24.04 (≈ 81.4 µM)	47.2	56.3	72.4	80.9	27.1
Cc1ccc(/C=N/c2cc(C(C)(C)C)c(O)cc2C)cc1	24.32 (≈ 86.4 µM)	48.4	57.7	69.6	75.7	27.2
Cc1cc(O)c(C(C)(C)C)cc1/N=C/c1ccc(Br)cc1	20.36 (≈ 58.8 µM)	43.9	59.4	74.2	81.1	32.8
